Screening data (PubChem BioAssay)
WNV NS2B-NS3 inh: inhibitors of WNV NS2B-NS3 protease, primary screen, biochemical, fluorogenic substrate. AID 577, 2007. 65,000 compounds, 0.18% hits. fluorogenic substrate Ex360/Em465; active compounds read low. z-score (test concentration not listed). Genome polyprotein (West Nile virus), P06935; in the data active = z-score below about -3
Target sequence (P06935 1371-1501 limits assumed): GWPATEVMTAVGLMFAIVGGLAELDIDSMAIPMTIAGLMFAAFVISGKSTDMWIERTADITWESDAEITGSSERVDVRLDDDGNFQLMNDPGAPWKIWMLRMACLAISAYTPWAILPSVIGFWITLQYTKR
Target sequence (P06935 1502-1679 limits assumed): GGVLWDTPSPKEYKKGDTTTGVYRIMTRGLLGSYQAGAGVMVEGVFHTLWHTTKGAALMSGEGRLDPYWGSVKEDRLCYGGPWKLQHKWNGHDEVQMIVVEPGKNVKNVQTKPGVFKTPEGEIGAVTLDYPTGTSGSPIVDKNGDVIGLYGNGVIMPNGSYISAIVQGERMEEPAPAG
M1 antagonist: antagonists of rat M1 muscarinic receptor; Muscarinic acetylcholine receptor M1 (Rattus norvegicus), P08482; CHO-M1 cells, Fluo-4 calcium, ACh EC80 antagonist mode; active compounds read low; B-score at 10 µM; 64,000 compounds, 3.4% hits;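 active = calcium fluorescence response, raw or row-and-column corrected B-score, differing from the plate sample mean either way at a set confidence level, mostly lower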
E coli WT exp: growth inhibitors of wild-type E. coli, primary screen, strain BW25113, expanded library, OD600; OD600 absorbance; growth inhibition, % at 100 µM; 98,000 compounds, 0.15% hits;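 active = growth inhibition above about 50% at one test dose, limit read from the data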;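 note: growth measured after 20 h incubation at 37 °C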
AP complement: alternative complement pathway inhibitors, primary screen, biochemical, ELISA, human serum, orthogonally pooled compounds. LPS-coated ELISA, C3 deposition; tested in compound mixtures. inhibition, % at 5 µM. 62,000 compounds, 0.08% hits;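 active = inhibition above 30% in each of the two pooled mixtures holding the compound, so the lower value exceeds 30%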;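 note: 0% = serum in Mg-EGTA without compound and 100% = EDTA serum blank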
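Assay system: human serum alternative complement pathway, C3 deposition on LPS-coated wells; Dosing: 5 µM per compound in ten-compound mixtures; Detection: Anti-C3 ELISA, OD 450 nm; Buffer or medium: Mg2+-EGTA GVB++ buffer containing human serum at 1:15 dilution; Timing: 1 h at 37 °C; Replication: two different pools per compound.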
M1 ag: M1 muscarinic receptor agonists, primary screen, CHO-M1 cells, Fluo-4 calcium, agonist mode | 64,000 compounds, 3% hits | Fluo-4 calcium fluorescence; active compounds read high | AID 626, 2007 | Muscarinic acetylcholine receptor M1 | B-score at 10 µM;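 active = fluorescence rise, raw or as B-score row- and column-corrected plate score, outside the 99.7% band of its plate's samples, either direction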
Ecoli tolC: growth inhibitors of E. coli tolC mutant, primary screen, strain BW25113 ΔtolC::kan, 384-well. OD615. growth inhibition, % at 10 µM (by protocol). 65,000 compounds, 2.2% hits;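 active = growth inhibition at or above a cutoff equal to the mean over every tested compound plus 3 SD, cut at about 60% in these data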;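 note: growth measured after 20 h incubation at 37 °C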
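Material: E. coli BW25113 ΔtolC::kan, tolC deletion mutant strain. Measure: percent growth inhibition. Schedule: 37 °C, 20 h exposure. Doses: single-point testing at 10 µM. Signal: A615 absorbance measurement. Buffer or medium: kanamycin-containing LB broth (50 µg/mL).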
An asterisk follows results filed as active; / = no result given. Compounds with a hit are over-represented: about 5.2% of the library has one in this group of screens.

SMILES	WNV NS2B-NS3 inh	M1 antagonist	E coli WT exp	AP complement	M1 ag	Ecoli tolC
CC(=O)Oc1c(S(=O)(=O)c2ccc(C)cc2)c(C)nn1C(C)(C)C	0.47	2.29*	-1.0	16.0	3.47	-3.9
Fc1ccccc1CSc1nc2ccccc2[nH]1	/	/	16.0	/	/	/
COCc1nnc(NC(=O)c2ccc(S(=O)(=O)N3CCCCCC3)cc2)o1	2.55	0.345	4.0	-1.7	-0.397	74.2*
Cc1cc(C(=O)OCc2nnc(-c3ccccc3)o2)c(C)n1-c1ccccc1	-1.1	-0.245	-15.0	28.5	-2.05	62.5*
O=C(CCn1nnc(-c2cccs2)n1)NC1CCCCC1	-0.45	0.349	7.0	-9.6	1.31	-5.4
CCCOC(=O)/C(C(N)=NCc1ccccc1)=C(\O)OCCC	0.04	0.454	13.0	2.0	-0.848	61.5*
COc1ccc(S(=O)(=O)N(CC(=O)N2CCOCC2)Cc2ccccc2)cc1C	/	/	6.0	/	/	/
C=CCn1c(N(C)C)nc2c1c(=O)[nH]c(=O)n2C	-1.44	-0.00471	/	22.7	0.0161	-6.8
c1ccc(-c2nc(NCc3ccco3)c3ccccc3n2)nc1	-0.29	2.09	20.0	-13.8	-0.255	83.3*
OC(COc1ccc2ccccc2c1)Cn1ccnc1 (stereo not given)	-0.88	0.947	16.0	-2.1	-0.525	1.2
Cn1c(=O)[nH]c(=O)c2c1nc(Br)n2CC(O)c1ccccc1 (stereo not given)	0.79	1.05	5.0	41.7*	0.0346	-13.2
CC(C)(C)Cc1nc(-c2ccccn2)no1	-0.1	-0.0145	3.0	10.7	0.0152	-8.6
COc1ccc(-c2nnc3ccc(SCC(=O)N4CCN(c5ccccc5)CC4)nn23)cc1	-1.83	-0.399	/	15.6	4.44*	8.8
COc1ccccc1S(=O)(=O)Cc1ccc(C(=O)N2CCN(c3ccccc3)CC2)o1	-1.11	-0.896	9.0	-4.1	1.93	1.0
CN1CC=C2C(C#N)=C(N)C(C#N)(C#N)[C@H](c3ccoc3)[C@H]2C1	/	/	-1.0	/	/	/
CN1CCN(c2ccc(Cl)cc2NC(=O)C2COc3ccccc3O2)CC1 (stereo not given)	-1.37	-1.4	-8.0	14.6	-0.875	7.7
Cc1ccc(OCc2nc(-c3ccccn3)no2)c(Br)c1	4.52e-05	-0.622	14.0	0.9	1.78	21.2
Cc1cccc(-c2c3c(=O)n(C)c(=O)n(C)c3c3nnc4ccccc4n23)c1	-1.06	-0.852	/	/	5.25*	-11.3
O=C(O)CCCC(=O)N1CCc2cc(S(=O)(=O)N3CCc4ccccc43)ccc21	-0.12	-0.565	2.0	12.0	-0.624	74.7*
Cc1nnc(SCC(=O)Nc2ccc(Br)cn2)[nH]c1=O	-0.15	0.999*	-6.0	14.6	0.198	-15.9
O=C(c1noc2c1CCc1ccccc1-2)N1CCc2ccccc2C1	0.1	/	-8.0	11.0	/	86.6*
CCOC(=O)Cc1cnc(NC(=O)NC(C(=O)OCC)(c2ccccc2)C(F)(F)F)s1 (stereo not given)	0.86	-0.328	1.0	-0.8	-0.496	2.6
CN(C)S(=O)(=O)c1cccc(C(=O)N2CCc3ccccc32)c1	0.42	1.27*	5.0	8.6	0.00208	-1.2
CCn1c2ccccc2c2cc(NC(C)=O)ccc21	/	/	-16.0	/	/	/
COc1cc(-c2nc(-c3cccc(C)c3)no2)cc(OC)c1OC	-0.27	/	/	15.4	/	67.3*
SMILES	WNV NS2B-NS3 inh	M1 antagonist	E coli WT exp	AP complement	M1 ag	Ecoli tolC
O=C(CN(C(=O)CSc1nc2ccccc2o1)c1ccccc1)NC1CCCCC1	/	/	-8.0	/	/	/
CCOc1cc(CNCc2ccncc2)cc(Br)c1OCc1ccc(F)cc1	/	/	1.0	/	/	/
COc1ccc(-c2csc(Cc3nnc4n3CCCCC4)n2)cc1	0.93	2.3*	11.0	9.3	0.839	-2.3
CN(C)c1ccc(C=C2C(=O)OC(C)(C(C)(C)C)OC2=O)cc1 (stereo not given)	/	/	0.0	/	/	/
C=CCNc1ncnc2c1[nH]c1ccccc12	0.21	-0.994	77.0*	-9.0	-1.56	57.4
COC(=O)c1ccccc1NC(=O)CSc1nccn1C	-0.54	0.186	-1.0	14.8	-2.55	-12.7
CC(=O)Nc1cccc(NC(=O)CSc2ncc(-c3ccc(Cl)cc3)n2Cc2ccco2)c1	-0.62	-1.38	-8.0	19.5	1.51	94.2*
CCCCNC(=O)N1CCOCCOCCN(C(=O)NCCCC)CCOCCOCC1	-0.3	-0.576	-12.0	/	-0.207	4.2
CCOC(=O)N1CCN(S(=O)(=O)c2cc(Cl)ccc2Cl)CC1	0.49	0.95*	4.0	-6.4	-0.741	-4.6
COc1ccc(-c2nnc(NC(=O)c3ccc(S(=O)(=O)N4CCc5ccccc5C4)cc3)o2)cc1	0.3	-0.149	-13.0	14.9	-0.518	94.2*
COc1cc(C)nc(N2CCCC(C(=O)Nc3cc(Cl)ccc3OC)C2)n1 (stereo not given)	/	/	-10.0	/	/	/
COc1ccc(Cl)cc1N1CCN(CCNC(=O)Nc2ccccc2C)CC1	1.71	0.732	5.0	7.8	-0.483	62.8*
CCCCn1c(=NC(=O)c2cccnc2)c(C#N)cc2c(=O)n3cccc(C)c3nc21	/	/	-1.0	/	/	/
Cc1ccc(S(=O)(=O)NC2=NCN(Cc3ccccc3)CN2)cc1	-0.41	0.0442	4.0	2.0	-0.434	-15.9
Cc1cc(N2CCC(C)CC2)nc(-n2nc(C)cc2C)n1	-1.38	-1.15	19.0	15.7	0.807	100.0*
Cc1c(-c2nc(N)nc(Nc3ccccc3)n2)oc2ccccc12	1.47	-0.759	-13.0	-0.5	-0.0281	98.4*
CCn1c(SC(=O)NC2CCCCC2)nnc1-c1cccs1	-0.09	0.00157	6.0	14.9	-1.25	-25.2
Cc1ccc2oc(C(=O)NCc3ccc4c(c3)OCO4)c(C)c2c1	0.84	-1.97	-9.0	-4.5	-0.413	86.4*
CCC(C)Nc1nc2c(c(=O)n(C)c(=O)n2C)n1Cc1cccc(C)c1 (stereo not given)	0.62	13.4*	11.0	/	0.61	14.8
Cc1csc(SCC(=O)Nc2nc(-c3ccccc3)cs2)n1	0.05	-0.983	0.0	18.4	0.0232	91.1*
COc1ccc(CC(=O)N2CCN(c3ccccn3)CC2)cc1OC	0.000236	1.48	-1.0	-5.8	0.0783	-6.3
CCn1cnc2scc(-c3ccccc3)c2c1=O	-0.16	10.4*	6.0	16.9	-1.19	8.7
Cc1onc(-c2ccccc2)c1C(=O)Nc1nc2c(s1)CCCC2	0.31	0.405	-3.0	-23.0	-0.00843	30.1
CCn1c2ccccc2c2nnc(SCc3ccccc3)nc21	-0.64	-0.188	-13.0	9.8	-0.627	73.0*
CCC(C)(C)NC(=O)C(c1ccc(C)cc1)N(Cc1ccco1)C(=O)CCC(=O)Nc1nccs1 (stereo not given)	/	/	-9.0	/	/	/
